Data published in ChEMBL document CHEMBL5724801, “EUbOPEN Chemogenomics Library - Multiplex” (2024).
Several values for one entry are separate records, joined by “and”; a condition that tells them apart may be missing. Identical values can stand only once.

Test system: Fibroblast
Assay: Multiplex assay against human fibroblast
Type: toxicity, cell-based
Procedure, shortened: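 Live cells were stained at seeding with Hoechst33342, BioTracker Green Microtubule Cytoskeleton Dye, MitoTracker Red and Annexin V Alexa Fluor 680, then imaged on a CQ1 microscope at 37°C and 5% CO2 after compound addition. CellPathfinder machine-learning gating split cells into Hoechst high-intensity objects or normal cells. Normal cells were split into healthy, pyknosed or fragmented nuclei, and pyknosed cells into mitotic or apoptotic. Tubulin, mitochondrial-mass and membrane-permeability phenotypes are per cents of healthy-nucleus cells.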

[1] = 12 h, 1 µM, compound concentration 1 uM
[2] = 12 h, 10 µM, compound concentration 10 uM
[3] = 24 h, 1 µM, compound concentration 1 uM
[4] = 24 h, 10 µM, compound concentration 10 uM
[5] = 48 h, 1 µM, compound concentration 1 uM
[6] = 48 h, 10 µM, compound concentration 10 uM

In the case of `NC1=NC(=O)/C(=C2\CCNC(=O)c3[nH]c4ccccc4c32)N1`, the “Population Apoptotic (%)” value [1] is reported as 5.88% and 11.11%, the “Population Healthy Nuclei (%)” value [1] is reported as 60.61% and 85.31% and the “Population Hoechst High Intensity Objects (%)” value [1] is reported as 0%. The “Population Membrane Permeable-Phenotype (%)” value [1] was 2% and 1.91%, the “Population Mitochondria Different-Phenotype (%)” value [1] was 8% and 7.66% and the “Population Mitotic Cells (%)” value [1] was 94.12% and 88.89%. For the same compound, the “Population Normal (%)” value [1] was 100%, the “Population Pyknosed Nuclei (%)” value [1] was 20.61% and 11.02% and the “Population Tubulin-Different-Phenotype (%)” value [1] was 10% and 11.48%. For the same compound, the “Total Cell Count” value [1] was 165 and 245, the “Population Fragmented Nuclei (%)” value [2] was 8.29% and 5.11% and the “Population Healthy Nuclei (%)” value [2] was 63.9% and 72.73%. The “Population Hoechst High Intensity Objects (%)” value [2] was 0%, the “Population Membrane Permeable-Phenotype (%)” value [2] was 3.82% and 2.34% and the “Population Mitochondria Different-Phenotype (%)” value [2] was 7.63% and 9.38%. For the same compound, the “Population Mitotic Cells (%)” value [2] was 92.98% and 76.92%, the “Population Normal (%)” value [2] was 100% and the “Population Pyknosed Nuclei (%)” value [2] was 27.8% and 22.16%. For the same compound, the “Population Tubulin-Different-Phenotype (%)” value [2] was 9.92% and 14.06%, the “Total Cell Count” value [2] was 205 and 176 and the “Population Apoptotic (%)” value [3] was 10% and 14.71%. For the same compound, the “Population Fragmented Nuclei (%)” value [3] was 10% and 5.2%, the “Population Healthy Nuclei (%)” value [3] was 73.33% and 81.2% and the “Population Hoechst High Intensity Objects (%)” value [3] was 0%. The “Population Membrane Permeable-Phenotype (%)” value [3] was 6.06% and 1.48%, the “Population Mitochondria Different-Phenotype (%)” value [3] was 3.79% and 8.37% and the “Population Mitotic Cells (%)” value [3] was 90% and 85.29%. The “Population Normal (%)” value [3] was 100%, the “Population Pyknosed Nuclei (%)” value [3] was 16.67% and 13.6% and the “Population Tubulin-Different-Phenotype (%)” value [3] was 12.12% and 11.33%. The “Total Cell Count” value [3] was 180 and 250, the “Population Apoptotic (%)” value [4] was 4.92% and 12.82% and the “Population Fragmented Nuclei (%)” value [4] was 6.84% and 5.46%. The “Population Healthy Nuclei (%)” value [4] was 67.09% and 73.22%, the “Population Hoechst High Intensity Objects (%)” value [4] was 0% and the “Population Membrane Permeable-Phenotype (%)” value [4] was 5.1% and 0%. The “Population Mitochondria Different-Phenotype (%)” value [4] was 3.82% and 5.97%, the “Population Mitotic Cells (%)” value [4] was 95.08% and 87.18% and the “Population Normal (%)” value [4] was 100%. For the same compound, the “Population Pyknosed Nuclei (%)” value [4] was 26.07% and 21.31%, the “Population Tubulin-Different-Phenotype (%)” value [4] was 12.1% and 15.67% and the “Total Cell Count” value [4] was 234 and 183. For the same compound, the “Population Fragmented Nuclei (%)” value [5] was 13% and 5%, the “Population Healthy Nuclei (%)” value [5] was 83% and 91.25% and the “Population Hoechst High Intensity Objects (%)” value [5] was 0%. The “Population Membrane Permeable-Phenotype (%)” value [5] was 1.2% and 2.74%, the “Population Mitotic Cells (%)” value [5] was 87.5% and 55.56% and the “Population Normal (%)” value [5] was 100%. The “Population Pyknosed Nuclei (%)” value [5] was 4% and 3.75%, the “Population Tubulin-Different-Phenotype (%)” value [5] was 6.02% and 11.42% and the “Total Cell Count” value [5] was 200 and 240. The “Population Apoptotic (%)” value [6] was 19.05% and 14.29%, the “Population Fragmented Nuclei (%)” value [6] was 4.95% and 6.88% and the “Population Healthy Nuclei (%)” value [6] was 87.63% and 85.71%. The “Population Hoechst High Intensity Objects (%)” value [6] was 0%, the “Population Membrane Permeable-Phenotype (%)” value [6] was 0.4% and 4.32% and the “Population Mitochondria Different-Phenotype (%)” value [6] was 11.69% and 2.47%. For the same compound, the “Population Mitotic Cells (%)” value [6] was 80.95% and 85.71%, the “Population Normal (%)” value [6] was 100% and the “Population Pyknosed Nuclei (%)” value [6] was 7.42% and 7.41%. The “Population Tubulin-Different-Phenotype (%)” value [6] was 6.45% and 14.2% and the “Total Cell Count” value [6] was 283 and 189.
